Activity calls are given as the source filed them. The rule behind the calls is not given here.
Legend:
[1] = target: Serine/threonine-protein kinase PLK3 (Homo sapiens, UniProt Q9H4B4); experiment: Inhibition of human PLK3 expressed in baculovirus infected in Trichoplusia ni cells using Biotin-Ahx-SFNDTLDFD as substrate in presence of ATP by TopCount scintillation proximity assay; parameters: species or system Trichoplusia ni cell
In short: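 Full-length PLK3 (5 nmol/L) from baculovirus-infected Trichoplusia ni cells in 25 mmol/L HEPES pH 7.2, 15 mmol/L MgCl2, 1 μmol/L ATP with [γ-33P]ATP, 1 μmol/L biotinylated peptide, BSA, DTT. Incubated 1–1.5 h at 22°C in the linear range. Stopped with EDTA plus streptavidin SPA beads, then counted or imaged. Signal above EDTA background taken as percent inhibition versus DMSO wells.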

[2] = target: Mitogen-activated protein kinase 14 (Homo sapiens, UniProt Q16539); experiment: Inhibition of p38alpha (unknown origin)
Sequence of Mitogen-activated protein kinase 14 (Q16539 whole entry): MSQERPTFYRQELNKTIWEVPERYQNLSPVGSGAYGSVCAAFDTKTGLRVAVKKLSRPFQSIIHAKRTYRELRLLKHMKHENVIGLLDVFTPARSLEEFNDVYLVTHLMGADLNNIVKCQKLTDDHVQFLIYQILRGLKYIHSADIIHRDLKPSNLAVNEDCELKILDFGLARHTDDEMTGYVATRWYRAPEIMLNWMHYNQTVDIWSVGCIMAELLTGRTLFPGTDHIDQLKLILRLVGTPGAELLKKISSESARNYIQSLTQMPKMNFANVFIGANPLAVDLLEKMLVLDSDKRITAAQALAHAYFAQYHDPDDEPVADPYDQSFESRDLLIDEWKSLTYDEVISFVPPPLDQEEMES

[3] = Inhibition of EGFR (unknown origin); parameters: species or system Homo sapiens
[4] = Selectivity ratio of IC50 for cytotoxicity against human HDF cells to IC50 for anti-proliferative activity against human HeLa cells; assay type: toxicity, cell-based; conditions: HDF cells versus HeLa cells, read-out: Ratio IC50
[5] = Selectivity ratio of IC50 for cytotoxicity against human HDF cells to IC50 for antiproliferative activity against human PC-3 cells; assay type: toxicity, cell-based; conditions: HDF cells versus PC-3 cells
[6] = system: HeLa; experiment: Inhibition of p53-PLK1 in human HeLa cells assessed as inhibition of p53 phosphorylation at Ser15 residue by Western blotting analysis; assay type: cell-based; conditions: dose 0.0015-30 µM
In short: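 HeLa cells with tet-inducible p53-PLK1 fusion induced overnight with 125 ng/mL doxycycline, then treated 6 h with 3-fold dilutions (30–0.00152 μmol/L). Lysates resolved on 4–12% Bis-Tris gels, transferred to nitrocellulose, probed for phospho-Ser15 p53 or total p53.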

[7] = system: NCI-H460; experiment: Antiproliferative activity against human NCI-H460 cells assessed as outgrowth of cells at 0.37 micromol/L incubated for 72 hrs; assay type: functional, cell-based; conditions: dose 0.37 µmol/L
In short: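 HDF seeded at 1,300 and H460 at 600 per well in 96-well plates. After 24 h, exposed to vehicle (0.3% DMSO) or compound at 0.37–30 μmol/L for 72 h. Wells were then washed with PBS and refed with drug-free medium containing gentamicin. Regrowth was followed by methylene blue staining at set time points over 13 days in total.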

[8] = system: NHDF; experiment: Induction of cell cycle arrest in human HDF cells assessed as accumulation of cells at G1 phase at 3 micromol/L incubated for 24 hrs by propidium iodide staining based flow cytometry analysis (reference value: 57.0 %); assay type: toxicity; conditions: 3 µM, dose 3 µmol/L
In short: (§1)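 Cells seeded in six-well plates at densities that keep them in log growth (HDF 120,000, 60,000 or 30,000; H460 100,000, 50,000 or 25,000 per well for 24, 48 or 72 h). Treated with 1 or 3 μmol/L. Floating and adherent cells collected, ethanol-fixed, permeabilized with Triton X-100 and stained with propidium iodide. DNA content read by flow cytometry as % singlet cells.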

[9] = system: NHDF; experiment: Induction of cell cycle arrest in human HDF cells assessed as accumulation of cells at S phase at 1 micromol/L incubated for 24 hrs by propidium iodide staining based flow cytometry analysis (reference value: 13.2 %); assay type: toxicity; conditions: 1 µM, dose 1 µmol/L; in short: as §1
[10] = system: NHDF; experiment: Induction of cell cycle arrest in human HDF cells assessed as accumulation of cells at S phase at 3 micromol/L incubated for 24 hrs by propidium iodide staining based flow cytometry analysis (reference value: 13.2 %); assay type: toxicity; conditions: 3 µM, dose 3 µmol/L; in short: as §1
[11] = system: NHDF; experiment: Induction of cell cycle arrest in human HDF cells assessed as accumulation of cells at >4N phase at 3 micromol/L incubated for 24 hrs by propidium iodide staining based flow cytometry analysis (reference value: 2.4 %); assay type: toxicity; conditions: 3 µM, dose 3 µmol/L; in short: as §1
[12] = system: NHDF; experiment: Induction of cell cycle arrest in human HDF cells assessed as accumulation of cells at Sub-2N phase at 1 micromol/L incubated for 72 hrs by propidium iodide staining based flow cytometry analysis (reference value: 0.7 %); assay type: toxicity; conditions: 1 µM, dose 1 µmol/L; in short: as §1
[13] = system: NCI-H460; experiment: Induction of cell cycle arrest in human NCI-H460 cells assessed as accumulation of cells at G1 phase at 3 micromol/L incubated for 24 hrs by propidium iodide staining based flow cytometry analysis (reference value: 45.5 %); assay type: functional; conditions: dose 3 µmol/L, at 3 µM; in short: as §1
[14] = system: NCI-H460; experiment: Induction of cell cycle arrest in human NCI-H460 cells assessed as accumulation of cells at G2-M phase at 3 micromol/L incubated for 24 hrs by propidium iodide staining based flow cytometry analysis (reference value: 19.8 %); assay type: functional; conditions: dose 3 µmol/L, at 3 µM
[15] = system: NCI-H460; experiment: Induction of cell cycle arrest in human NCI-H460 cells assessed as accumulation of cells at >4N phase at 1 micromol/L incubated for 24 hrs by propidium iodide staining based flow cytometry analysis (reference value: 1.2 %); assay type: functional; conditions: dose 1 µmol/L, at 1 µM; in short: as §1
[16] = system: NCI-H460; experiment: Induction of cell cycle arrest in human NCI-H460 cells assessed as accumulation of cells at >4N phase at 3 micromol/L incubated for 24 hrs by propidium iodide staining based flow cytometry analysis (reference value: 1.2 %); assay type: functional; conditions: dose 3 µmol/L, at 3 µM; in short: as §1
[17] = system: NCI-H460; experiment: Induction of cell cycle arrest in human NCI-H460 cells assessed as accumulation of cells at S phase at 3 micromol/L incubated for 48 hrs by propidium iodide staining based flow cytometry analysis (reference value: 18.5 %); assay type: functional; conditions: dose 3 µmol/L, at 3 µM
[18] = system: NCI-H460; experiment: Induction of cell cycle arrest in human NCI-H460 cells assessed as accumulation of cells at G1 phase at 1 micromol/L incubated for 72 hrs by propidium iodide staining based flow cytometry analysis (reference value: 58.2 %); assay type: functional; conditions: dose 1 µmol/L, at 1 µM; in short: as §1
[19] = system: NCI-H460; experiment: Induction of cell cycle arrest in human NCI-H460 cells assessed as accumulation of cells at >4N phase at 1 micromol/L incubated for 72 hrs by propidium iodide staining based flow cytometry analysis (reference value: 0.9 %); assay type: functional; conditions: dose 1 µmol/L, at 1 µM; in short: as §1

Sequence of Serine/threonine-protein kinase PLK3 (Q9H4B4 whole entry): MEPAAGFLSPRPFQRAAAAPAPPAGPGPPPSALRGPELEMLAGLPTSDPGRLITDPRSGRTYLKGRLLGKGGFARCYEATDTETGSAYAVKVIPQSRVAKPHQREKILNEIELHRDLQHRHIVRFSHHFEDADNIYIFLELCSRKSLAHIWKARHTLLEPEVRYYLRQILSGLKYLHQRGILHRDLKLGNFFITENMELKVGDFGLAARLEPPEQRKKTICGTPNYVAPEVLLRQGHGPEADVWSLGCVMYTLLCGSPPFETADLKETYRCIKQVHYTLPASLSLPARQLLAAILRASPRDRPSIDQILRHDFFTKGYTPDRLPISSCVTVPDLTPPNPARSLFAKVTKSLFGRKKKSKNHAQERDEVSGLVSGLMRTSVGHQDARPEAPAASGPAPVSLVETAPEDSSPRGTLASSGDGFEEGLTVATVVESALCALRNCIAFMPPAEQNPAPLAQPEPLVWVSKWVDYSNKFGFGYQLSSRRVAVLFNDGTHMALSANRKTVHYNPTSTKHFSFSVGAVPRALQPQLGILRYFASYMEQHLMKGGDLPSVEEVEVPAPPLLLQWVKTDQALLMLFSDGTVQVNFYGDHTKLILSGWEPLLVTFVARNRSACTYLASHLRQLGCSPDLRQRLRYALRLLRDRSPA

SMILES: COc1cc2ncn(-c3cc(OCc4ccccc4C(F)(F)F)c(C(N)=O)s3)c2cc1OC [GW843682X]
- IC50 [1]: 0.0091 µM
- IC50 [2]: > 10 µM
- IC50 [3]: > 10 µM
- selectivity ratio [4]: > 10
- selectivity ratio [5]: 0.9
- inhibition [6]: Dose-Dependent Effect
- Activity [7]: Active
- Activity [8]: 21.1%
- Activity [9]: 10.2%
- Activity [10]: 4.2%
- Activity [11]: 6%
- Activity [12]: 1.3%
- Activity [13]: 7.8%
- Activity [14]: 37.7%
- Activity [15]: 5.1%
- Activity [16]: 6.2%
- Activity [17]: 8%
- Activity [18]: 2.5%
- Activity [19]: 58.6%
